# SENP8 block-1 = SENP8 protease inhibitors, primary screen, biochemical, luminescence; Sentrin-specific protease 8 (Homo sapiens), Q96LD8; purified SENP8, Z-RLRGG-aminoluciferin cleavage; inhibition, % at 10 µM; hit rate 1.2% among 330,000; AID 2540, 2010; in the data active means inhibition above about 50%
# Target sequence (Q96LD8 whole entry, looked up): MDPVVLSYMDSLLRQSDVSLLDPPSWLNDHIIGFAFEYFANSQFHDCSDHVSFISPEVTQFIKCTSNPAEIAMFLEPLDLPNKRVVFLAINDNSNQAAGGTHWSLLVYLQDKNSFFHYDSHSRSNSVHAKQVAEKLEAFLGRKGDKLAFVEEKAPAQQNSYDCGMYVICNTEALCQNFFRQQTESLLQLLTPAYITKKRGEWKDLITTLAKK
# SENP8 block-2 = human SENP8 protease inhibitors, primary screen, biochemical, fluorescence, Nedd8 protein substrate, uHTS; Sentrin-specific protease 8 (Homo sapiens), Q96LD8; recombinant SENP8; inhibition, % at 20 µM; hit rate 0.64% among 360,000; AID 602440, 2012; in the data active means inhibition mostly above about 40%, no sharp cut-off; inactive means mostly below about 27%
# SENP1 inh = human SENP1 catalytic domain inhibitors, primary screen, biochemical, FRET, uHTS. inhibition, % at 10 µM. hit rate 0.21% among 360,000. Sentrin-specific protease 1 (Homo sapiens), Q9P0U3. AID 624204, 2012. recombinant SENP1 catalytic domain, CyPet-SUMO1-YPet FRET cleavage;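 active means inhibition at least 30% at 10 µM, raw YFP signal under a set limit, fluorescence ratio 0.5 to 1.5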;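 further: 0% = enzyme with DMSO and 100% = no enzyme wells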
#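 material = recombinant human SENP1 catalytic domain, His6-tagged | quantity = 20 pM enzyme | reagent = 25 nM SUMO1 FRET substrate | compound dosing = 10 µM single point, 0.5% DMSO | timing = 50 min enzyme reaction, room temperature, light-protected | detection = FRET, CFP and YFP emission | control set = no-enzyme low, enzyme-DMSO high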
# HSP90 refold inh = HSP90 inhibitors, primary screen, cell lysate, luminescence; Heat shock protein HSP 90 (rabbit reticulocyte lysate; luciferase refolding); Rabbit reticulocyte lysate, luciferase refolding luminescence, 3 h; inhibition, % at 5.6 µM; hit rate 0.91% among 290,000; AID 1789, 2009;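 active means inhibition above the screen-wide mean plus 3 SD, computed separately per campaign, cut at about 16% in these data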;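 further: 0% = DMSO wells and 100% = 60 µM geldanamycin wells; inhibitors lower the luminescence because luciferase stays unfolded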
# SENP7 block = SENP7 protease inhibitors, primary screen, biochemical, luminescence, uHTS | hit rate 1.5% among 330,000 | inhibition, % at 5 µM | Sentrin-specific protease 7 (Homo sapiens), Q9BQF6 | AID 434973, 2010 | recombinant SENP7, Z-RLRGG-aminoluciferin luminescence, 40 min;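 active means inhibition above about 50% at the single test dose, limit read from the data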;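 further: plate controls were DMSO with enzyme for no effect and no enzyme buffer wells for full effect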
# SENP6 inh = SENP6 protease inhibitors, primary screen, biochemical, luminescence, uHTS; Sentrin-specific protease 6 (Homo sapiens), Q9GZR1; Recombinant SENP6 catalytic domain, aminoluciferin luminescence; inhibition, % at 10 µM; hit rate 1.8% among 330,000; AID 2599, 2010;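 active means inhibition above about 50% at the single tested dose, limit read from the data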;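 further: plate controls were DMSO wells with enzyme for no effect and DMSO wells lacking enzyme for full effect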
# Target sequence (Q9GZR1 628-1112 limits assumed): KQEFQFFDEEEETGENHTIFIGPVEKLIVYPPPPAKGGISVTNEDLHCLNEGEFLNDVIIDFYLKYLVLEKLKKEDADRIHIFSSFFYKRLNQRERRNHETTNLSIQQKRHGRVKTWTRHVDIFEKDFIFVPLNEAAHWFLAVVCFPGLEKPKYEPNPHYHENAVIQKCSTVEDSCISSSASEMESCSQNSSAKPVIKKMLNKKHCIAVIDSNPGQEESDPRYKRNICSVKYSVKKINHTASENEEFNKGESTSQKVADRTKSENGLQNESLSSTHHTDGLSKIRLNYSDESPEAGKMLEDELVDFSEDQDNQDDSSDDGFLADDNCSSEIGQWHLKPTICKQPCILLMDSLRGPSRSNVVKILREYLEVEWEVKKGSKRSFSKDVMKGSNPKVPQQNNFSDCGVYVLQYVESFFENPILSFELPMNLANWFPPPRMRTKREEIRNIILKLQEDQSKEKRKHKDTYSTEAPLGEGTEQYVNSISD
# SENP8 conf = SENP8 protease inhibitors, retest, confirmation, biochemical, luminescence, single concentration | shares compounds with SENP7 block | hit rate 40% among 6,200 | inhibition, % at 12.5 µM | Recombinant SENP8, Z-RLRGG-aminoluciferin luminescence, 60 min;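 active means mean inhibition across replicates above about 50%, limit read from the data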
# SENP6 conf = SENP6 protease inhibitors, confirmation, biochemical, luminescence, single concentration; hit rate 58% among 6,200; shares compounds with SENP7 block; recombinant SENP6, Z-RLRGG-aminoluciferin luminescence; AID 488915, 2010; inhibition, % at 12.5 µM
# SENP7 conf = SENP7 protease inhibitors, retest, confirmation, biochemical, luminescence, single concentration. AID 488917, 2010. recombinant SENP7, Z-RLRGG-aminoluciferin luminescence, 40 min. hit rate 69% among 6,200. inhibition, % at 12.5 µM. shares compounds with SENP7 block
# Casp3 SENP sel = caspase-3 protease inhibitors, confirmation, selectivity assay for SENP inhibitor project, biochemical, single concentration; shares compounds with SENP7 block; purified caspase-3, Z-DEVD-aminoluciferin luminescence, 60 min; inhibition, % at 12.5 µM; hit rate 60% among 6,200; AID 488918, 2010;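 active means mean inhibition above about 50%, limit read from the data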;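 further: plate controls were enzyme with DMSO for no effect and wells without caspase-3 for full effect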
# SENP luc ctr = interferes with luciferase luminescence in SENP counter-screen; shares compounds with SENP7 block; hit rate 39% among 6,200; Pre-incubated SENP8/Z-RLRGG-aminoluciferin, luciferase luminescence interference; inhibition, % at 12.5 µM; AID 488919;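 active means mean inhibition above about 50% when retested at one dose, limit read from the data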;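 further: plate controls were DMSO wells with completed reaction for no effect and substrate without enzyme for full effect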
# Starred values were filed as active, the others as inactive; nt = no result shown. Rows were chosen to be rich in hits. Some 2.9% of all compounds tested hit in one or more screens of this group.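 How the source made its calls, unless noted: active means mean inhibition above about 50% in the one-dose retest (limit read from the data); inactive means the rest.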
SMILES,SENP8 block-1,SENP8 block-2,SENP1 inh,HSP90 refold inh,SENP7 block,SENP6 inh,SENP8 conf,SENP6 conf,SENP7 conf,Casp3 SENP sel,SENP luc ctr
C(=C\c1ccco1)/c1nc2ccccc2[nH]1,10,-348,-30,2,-1,-11,nt,nt,nt,nt,nt
CCc1ccc(OCC(=O)N/N=C2\CC(=O)c3ccccc32)cc1,24,41*,14,-1,17,53*,28,66*,16,18,4
CCC(=NCc1ccccc1)c1c(C(F)(F)F)[nH]n(-c2nc3ccccc3s2)c1=O,60*,7,2,0,89*,85*,18,12,20,64*,49
O=C(Nc1nonc1NC(=O)c1cccs1)c1cccs1,7,6,-3,-2,4,14,nt,nt,nt,nt,nt
N/C(=N\OC(=O)c1ccc(Cl)cc1Cl)c1ccccc1,93*,18,0,16,99*,101*,98*,99*,103*,98*,98*
O=c1oc(C2(O)CCCCC2)cc2ccc(-c3ccc4[nH]ccc4c3)cc12,10,-360,-1,nt,53*,12,-12,-4,-5,5,1
Cc1cccc2nc(-c3cccnc3)c(Nc3ccccc3)n12,2,-256,0,2,-1,-11,nt,nt,nt,nt,nt
O=C(O)c1ccc(/C=N/Nc2nc3ccccc3[nH]2)cc1,49,-193,-5,4,58*,-3,14,17,46,33,4
CCC1(CC)NC(=O)N(CC(=O)OCC(=O)Nc2cc(OC)ccc2OC)C1=O,-1,7,1,nt,4,4,nt,nt,nt,nt,nt
N#C/C(=C\c1ccc(Cl)c([N+](=O)[O-])c1)c1ccccn1,-7,10,1,1,-6,4,nt,nt,nt,nt,nt
Cc1cc(NC(=O)CSc2ccc(-c3nc4cc(C)c(C)cc4[nH]3)cn2)no1,0,-301,-19,-1,51*,6,-4,0,8,6,5
CCN(CC)c1ccc(/C=N\NC(N)=O)cc1,-1,-290,2,2,4,-28,nt,nt,nt,nt,nt
Nc1cc(Cl)nc(N/N=C/c2ccc([N+](=O)[O-])cc2)n1,0,13,-2,-1,6,-3,nt,nt,nt,nt,nt
COCCCNC1=C(Cl)C(=O)c2ccccc2C1=O,6,37,5,8,17,31,nt,nt,nt,nt,nt
Cc1c(C(=O)O)oc2ccc(S(=O)(=O)N3CCC(C)CC3)cc12,-2,13,-1,2,3,-3,nt,nt,nt,nt,nt
Cc1ccc(Cl)cc1N1CCN(S(C)(=O)=O)CC1,-6,3,3,-2,67*,4,4,6,14,9,5
O=C(O)c1cccc(N/N=C/c2ccc(F)c(F)c2)c1,94*,-19,0,7,2,101*,99*,99*,102*,86*,98*
CNC(=O)OCc1cocc1COC(=O)NC,nt,-1,1,nt,nt,nt,nt,nt,nt,nt,nt
O=C1C(NS(=O)(=O)c2ccccc2)=C(N2CCN(c3ccc(F)cc3)CC2)C(=O)c2ccccc21,-1,36,-2,10,8,10,nt,nt,nt,nt,nt
NC(=O)c1ccsc1NC(=O)c1ccc2c(c1)CCCC2,96*,-178,-11,11,99*,96*,97*,97*,101*,96*,67*
O=C(O)c1ccc(N=NN2CCCC2)cc1,3,3,-1,10,5,-12,nt,nt,nt,nt,nt
COc1ccc(/C=C2/SC(=S)N(CCCC(=O)N3CCN(C)CC3)C2=O)cc1,54*,16,-32,6,69*,65*,58*,60*,86*,67*,69*
COc1ccc(OCc2nnc(NC(=O)Nc3ccc(F)cc3)s2)cc1,-5,8,0,-1,6,-11,nt,nt,nt,nt,nt
COC(=O)[C@]12C(=O)NC[C@H](CN1c1ccc(Cl)c(C)c1)N2C,6,21,2,nt,100*,-9,-30,-18,-11,-12,-9
COc1cccc2sc(=NC(=O)CS(=O)(=O)c3ccc(Cl)cc3)n(C)c12,0,-286,-1,nt,18,-11,nt,nt,nt,nt,nt
SMILES,SENP8 block-1,SENP8 block-2,SENP1 inh,HSP90 refold inh,SENP7 block,SENP6 inh,SENP8 conf,SENP6 conf,SENP7 conf,Casp3 SENP sel,SENP luc ctr
CC(=O)Nc1ccc(S(=O)(=O)NC2=C(N3CCN(C)CC3)C(=O)c3ccccc3C2=O)cc1,19,24,-14,0,23,34,nt,nt,nt,nt,nt
O=[N+]([O-])c1ccc(N=NN(CCO)CCO)cc1,9,17,3,0,-1,-23,nt,nt,nt,nt,nt
CCc1ccc2oc(-c3cc(N)ccc3O)nc2c1,94*,-138,39,0,92*,97*,68*,94*,99*,86*,16
O=C(c1ccccc1F)N1CCN(c2ccc([N+](=O)[O-])c(NCC3CCCO3)c2)CC1 (stereo not drawn),4,24,-1,-1,54*,2,-12,-8,-10,3,-2
COc1cc(NC(=O)c2ccccc2)cc(OC)c1,12,5,1,-4,47,54*,18,18,68*,65*,49
CCCCc1ccc(-c2ccc(Br)cc2)nc1,58*,14,1,3,10,68*,30,34,51*,46,40
O=C(N/N=C\c1ccc(O)c([N+](=O)[O-])c1)C1COc2ccccc2O1 (stereo not drawn),6,14,-3,0,10,-9,nt,nt,nt,nt,nt
N/C(=N\OC(=O)COc1ccc(Br)cc1Cl)c1ccccn1,86*,20,3,14,97*,96*,89*,87*,97*,82*,89*

# Assay outcomes: PubChem, several laboratories
